One test concerns the target D(2) dopamine receptor (Rattus norvegicus, UniProt P61169). Description: Binding affinity against Dopamine receptor D2 from rat using [3H]raclopride as radioligand. Summed up:
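Washed Sprague–Dawley rat striatal membranes (200 μg protein) incubated with 3 nM [3H]raclopride in 120 mM NaCl/5 mM KCl/50 mM Tris-HCl pH 7.4, 60 min at room temperature. Nine concentrations in duplicate, 1% DMSO final. Nonspecific binding with 300 μM sulpiride.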

Test [1] addresses T1, Adrenergic receptor alpha-1 (Rattus norvegicus, UniProt P15823+P23944+P43140).
T1 sequence (P15823 whole entry): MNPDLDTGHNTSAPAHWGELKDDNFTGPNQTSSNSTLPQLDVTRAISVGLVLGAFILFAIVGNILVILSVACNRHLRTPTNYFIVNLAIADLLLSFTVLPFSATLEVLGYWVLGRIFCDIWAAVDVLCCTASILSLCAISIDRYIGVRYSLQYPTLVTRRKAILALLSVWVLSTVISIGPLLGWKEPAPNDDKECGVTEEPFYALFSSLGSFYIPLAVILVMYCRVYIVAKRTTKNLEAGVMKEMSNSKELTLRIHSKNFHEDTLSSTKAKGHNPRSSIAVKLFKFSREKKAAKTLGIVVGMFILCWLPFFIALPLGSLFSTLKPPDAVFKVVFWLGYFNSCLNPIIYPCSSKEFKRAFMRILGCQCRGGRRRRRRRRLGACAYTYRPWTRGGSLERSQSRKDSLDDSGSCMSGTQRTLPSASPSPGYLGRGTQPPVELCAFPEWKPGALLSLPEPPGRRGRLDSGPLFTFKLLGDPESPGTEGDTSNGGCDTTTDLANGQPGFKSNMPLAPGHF
T1 sequence (P23944 whole entry): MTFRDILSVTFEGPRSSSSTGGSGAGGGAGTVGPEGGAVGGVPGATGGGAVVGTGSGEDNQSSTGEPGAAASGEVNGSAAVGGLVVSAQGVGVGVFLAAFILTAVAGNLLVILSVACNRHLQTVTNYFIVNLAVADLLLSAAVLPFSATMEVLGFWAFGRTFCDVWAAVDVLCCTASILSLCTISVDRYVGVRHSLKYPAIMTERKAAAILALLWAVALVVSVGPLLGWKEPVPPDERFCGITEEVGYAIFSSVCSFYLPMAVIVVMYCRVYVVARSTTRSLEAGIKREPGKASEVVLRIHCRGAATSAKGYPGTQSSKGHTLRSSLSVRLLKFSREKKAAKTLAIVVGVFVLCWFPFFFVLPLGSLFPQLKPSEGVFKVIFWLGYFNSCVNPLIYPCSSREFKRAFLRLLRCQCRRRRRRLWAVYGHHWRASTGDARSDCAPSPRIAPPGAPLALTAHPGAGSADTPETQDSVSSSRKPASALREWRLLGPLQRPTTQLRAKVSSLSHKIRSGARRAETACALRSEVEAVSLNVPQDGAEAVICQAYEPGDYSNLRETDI
T1 sequence (P43140 whole entry): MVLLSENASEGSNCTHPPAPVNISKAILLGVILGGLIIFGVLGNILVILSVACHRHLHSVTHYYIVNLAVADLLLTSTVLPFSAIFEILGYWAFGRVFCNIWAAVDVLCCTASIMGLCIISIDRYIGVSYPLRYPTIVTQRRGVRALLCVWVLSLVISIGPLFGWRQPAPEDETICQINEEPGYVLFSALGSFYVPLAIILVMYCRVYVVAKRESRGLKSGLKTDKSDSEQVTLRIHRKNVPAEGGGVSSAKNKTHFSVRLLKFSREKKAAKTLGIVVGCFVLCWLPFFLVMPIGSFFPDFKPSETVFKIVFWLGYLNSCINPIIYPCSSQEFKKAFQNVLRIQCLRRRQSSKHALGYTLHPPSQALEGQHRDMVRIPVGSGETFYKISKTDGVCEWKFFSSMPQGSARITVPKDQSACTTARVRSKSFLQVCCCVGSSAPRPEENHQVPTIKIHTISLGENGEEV
In words: The compound was tested for binding affinity against Alpha-1 adrenergic receptor from rat using [3H]prazosin as radioligand. It counts as protein assay. Summed up: (§1)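 Rat cortical membranes (Sprague–Dawley, triple-washed; 200 μg protein) incubated with 0.8 nM [3H]prazosin in 140 mM NaCl/5 mM MgCl2/50 mM Tris-HCl pH 7.4, 60 min at room temperature. Nine concentrations in duplicate, 1% DMSO final. Nonspecific binding defined by 10 μM phentolamine.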

Test [2] addresses T2, Glutamate NMDA receptor; Grin1/Grin2b (Rattus norvegicus, UniProt P35439+Q00960). Description: Antagonistic activity against rat N-methyl-D-aspartate glutamate receptor 1/2B expressed in Xenopus oocytes. It counts as functional, cell-based, Oocyte. Summed up: (§2)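 Cloned NR1A/2B receptors in oocytes, recorded by two-electrode voltage clamp at -70 mV in nominally Ca2+-free Ringer (pH 7.4). Drugs are bath perfused, with final DMSO 0.1–1%. IC50 for inhibition of NMDA responses is fitted from partial 3–5 point curves, with the residual fractional response ('min') fixed at 0.15. Mean ± SEM.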

The target in test [3] is T3, Glutamate NMDA receptor; Grin1/Grin2c (Rattus norvegicus, UniProt P35439+Q00961). Description: Antagonistic activity against rat N-methyl-D-aspartate glutamate receptor 1/2C expressed in Xenopus oocytes. It counts as functional, cell-based, Oocyte. The method in brief: (§3)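 Two-electrode voltage clamp at -70 mV in nominally Ca2+-free Ringer (NaCl 115, KCl 2, BaCl2 1.8, HEPES 5 mM, pH 7.4). Drugs are given by bath perfusion at 7–10 mL/min, with final DMSO 0.1–1%. Inhibition of NMDA responses is measured, and IC50 is fitted from partial 3–5 point concentration–inhibition curves with a free residual minimum. Mean ± SEM, n as reported.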
T3 sequence (Q00961 whole entry, other chains not shown, the tested form may be a part): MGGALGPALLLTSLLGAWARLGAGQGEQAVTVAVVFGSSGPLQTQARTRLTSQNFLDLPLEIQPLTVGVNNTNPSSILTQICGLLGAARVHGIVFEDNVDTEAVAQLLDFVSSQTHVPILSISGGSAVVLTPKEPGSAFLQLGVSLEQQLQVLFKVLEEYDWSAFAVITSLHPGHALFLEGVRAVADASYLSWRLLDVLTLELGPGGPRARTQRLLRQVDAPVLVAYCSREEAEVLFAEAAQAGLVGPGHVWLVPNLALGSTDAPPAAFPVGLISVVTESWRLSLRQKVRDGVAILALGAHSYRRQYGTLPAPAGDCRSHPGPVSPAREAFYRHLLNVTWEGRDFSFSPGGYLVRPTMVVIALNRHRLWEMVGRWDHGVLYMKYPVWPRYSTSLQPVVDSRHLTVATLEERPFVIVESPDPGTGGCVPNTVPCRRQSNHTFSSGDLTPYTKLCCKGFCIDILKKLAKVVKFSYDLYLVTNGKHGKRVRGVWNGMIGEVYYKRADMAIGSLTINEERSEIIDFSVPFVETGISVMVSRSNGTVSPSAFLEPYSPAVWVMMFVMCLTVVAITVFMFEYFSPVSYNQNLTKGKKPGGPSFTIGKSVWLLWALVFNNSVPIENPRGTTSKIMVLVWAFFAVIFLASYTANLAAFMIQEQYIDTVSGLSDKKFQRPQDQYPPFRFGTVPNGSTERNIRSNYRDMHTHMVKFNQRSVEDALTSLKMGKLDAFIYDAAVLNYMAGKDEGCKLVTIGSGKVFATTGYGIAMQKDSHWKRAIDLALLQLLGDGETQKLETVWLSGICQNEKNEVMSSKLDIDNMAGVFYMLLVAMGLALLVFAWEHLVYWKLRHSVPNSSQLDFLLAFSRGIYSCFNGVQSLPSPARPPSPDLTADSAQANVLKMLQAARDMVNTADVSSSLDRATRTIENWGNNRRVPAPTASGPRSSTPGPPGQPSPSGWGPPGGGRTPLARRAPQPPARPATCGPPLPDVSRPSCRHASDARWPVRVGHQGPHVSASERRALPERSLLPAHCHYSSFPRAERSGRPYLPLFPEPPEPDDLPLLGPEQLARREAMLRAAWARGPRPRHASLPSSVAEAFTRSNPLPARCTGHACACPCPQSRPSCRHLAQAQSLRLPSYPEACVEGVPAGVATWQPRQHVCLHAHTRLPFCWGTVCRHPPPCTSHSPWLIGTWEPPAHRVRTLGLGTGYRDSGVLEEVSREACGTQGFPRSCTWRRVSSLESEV

For test [4], the target named is T4, Glutamate NMDA receptor; Grin1/Grin2a (Rattus norvegicus, UniProt P35439+Q00959). Description: Antagonistic activity against rat N-methyl-D-aspartate glutamate receptor 1/2A, expressed in Xenopus oocytes. It counts as functional, cell-based, Oocyte. The method in brief:
as §3

The target in test [5] is T3, Glutamate NMDA receptor; Grin1/Grin2c. In words: The compound was tested for antagonistic activity against rat NR1A/2C receptor expressed in Xenopus oocytes. It counts as functional, cell-based, Oocyte. The method in brief:
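Drugs are given by bath perfusion at 7–10 mL/min, with final DMSO 0.1–1%. Inhibition of NMDA responses is measured, and IC50 is fitted from partial 3–5 point concentration–inhibition curves with a free residual minimum. Mean ± SEM, n as reported.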

The target of test [6] is T1, Adrenergic receptor alpha-1. Description: Binding affinity against alpha-1 adrenergic receptor from rat using [3H]-prazosin as radioligand. It counts as protein assay. The method in brief: as §1
In test [7] the target is T4, Glutamate NMDA receptor; Grin1/Grin2a. Description: Antagonistic activity against rat NR1A/2A receptor, expressed in Xenopus oocytes. It counts as functional, cell-based, Oocyte. The method in brief:
as §3

Test [8] addresses T2, Glutamate NMDA receptor; Grin1/Grin2b. In words: Antagonistic activity against rat NR1A/2B receptor expressed in Xenopus oocytes. It counts as functional, cell-based, Oocyte. The method in brief: as §2
Test [9] can be described thus: Antagonistic activity against rat NR1A/2A receptor, expressed in Xenopus oocytes. It counts as functional, cell-based. The conditions noted are these: Oocyte. The method in brief: as §3

SMILES strings stand for the structures.

D(2) dopamine receptor, sequence (P61169 whole entry): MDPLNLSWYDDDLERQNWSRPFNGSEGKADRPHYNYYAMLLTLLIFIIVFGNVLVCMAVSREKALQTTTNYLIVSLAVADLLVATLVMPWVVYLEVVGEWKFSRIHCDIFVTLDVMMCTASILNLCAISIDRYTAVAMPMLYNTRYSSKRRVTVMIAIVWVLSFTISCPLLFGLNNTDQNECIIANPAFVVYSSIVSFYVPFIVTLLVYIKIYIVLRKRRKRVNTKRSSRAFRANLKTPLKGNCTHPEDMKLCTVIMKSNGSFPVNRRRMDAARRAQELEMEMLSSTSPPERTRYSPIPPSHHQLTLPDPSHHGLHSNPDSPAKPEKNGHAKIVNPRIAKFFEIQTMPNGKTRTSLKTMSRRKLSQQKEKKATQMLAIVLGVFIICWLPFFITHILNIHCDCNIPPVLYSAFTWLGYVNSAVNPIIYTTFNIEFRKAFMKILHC
T2 sequence (Q00960 whole entry, other chains not shown, the tested form may be a part): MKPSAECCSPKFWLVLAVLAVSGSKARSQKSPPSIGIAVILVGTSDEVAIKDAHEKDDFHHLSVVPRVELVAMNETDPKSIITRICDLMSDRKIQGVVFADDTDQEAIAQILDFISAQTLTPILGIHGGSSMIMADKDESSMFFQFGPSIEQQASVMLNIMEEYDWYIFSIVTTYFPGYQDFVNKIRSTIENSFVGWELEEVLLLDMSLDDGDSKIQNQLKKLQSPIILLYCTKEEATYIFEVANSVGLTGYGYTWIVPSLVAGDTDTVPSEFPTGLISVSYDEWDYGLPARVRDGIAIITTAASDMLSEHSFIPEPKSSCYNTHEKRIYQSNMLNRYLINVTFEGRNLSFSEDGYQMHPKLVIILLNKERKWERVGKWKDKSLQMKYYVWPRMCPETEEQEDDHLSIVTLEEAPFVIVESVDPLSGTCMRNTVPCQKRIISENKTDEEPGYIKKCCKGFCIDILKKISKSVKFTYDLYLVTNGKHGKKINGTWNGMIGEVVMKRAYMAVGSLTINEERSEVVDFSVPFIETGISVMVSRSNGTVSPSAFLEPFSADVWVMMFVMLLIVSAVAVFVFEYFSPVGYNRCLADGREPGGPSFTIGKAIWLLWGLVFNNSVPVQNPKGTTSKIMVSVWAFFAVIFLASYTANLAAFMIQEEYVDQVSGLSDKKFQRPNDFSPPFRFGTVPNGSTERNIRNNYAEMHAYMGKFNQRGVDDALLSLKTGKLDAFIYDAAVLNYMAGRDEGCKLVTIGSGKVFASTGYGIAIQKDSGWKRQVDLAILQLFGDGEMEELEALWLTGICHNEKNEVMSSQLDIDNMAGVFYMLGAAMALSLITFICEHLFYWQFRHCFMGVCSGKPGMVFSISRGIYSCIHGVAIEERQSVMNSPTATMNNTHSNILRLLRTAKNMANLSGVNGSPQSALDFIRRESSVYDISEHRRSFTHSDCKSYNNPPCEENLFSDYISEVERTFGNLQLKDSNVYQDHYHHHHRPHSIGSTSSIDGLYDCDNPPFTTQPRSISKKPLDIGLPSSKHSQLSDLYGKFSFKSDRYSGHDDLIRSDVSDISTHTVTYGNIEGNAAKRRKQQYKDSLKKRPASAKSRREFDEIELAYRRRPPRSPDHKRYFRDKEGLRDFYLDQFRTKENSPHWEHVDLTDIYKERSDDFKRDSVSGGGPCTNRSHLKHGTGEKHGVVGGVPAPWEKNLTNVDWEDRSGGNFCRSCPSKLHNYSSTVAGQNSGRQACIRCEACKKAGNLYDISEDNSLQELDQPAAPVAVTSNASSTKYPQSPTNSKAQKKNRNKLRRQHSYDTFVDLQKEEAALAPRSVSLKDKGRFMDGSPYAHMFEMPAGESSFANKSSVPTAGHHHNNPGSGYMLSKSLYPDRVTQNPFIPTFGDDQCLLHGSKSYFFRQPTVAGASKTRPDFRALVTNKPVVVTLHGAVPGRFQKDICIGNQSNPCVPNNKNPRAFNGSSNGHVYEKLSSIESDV
T4 sequence (Q00959 whole entry, other chains not shown): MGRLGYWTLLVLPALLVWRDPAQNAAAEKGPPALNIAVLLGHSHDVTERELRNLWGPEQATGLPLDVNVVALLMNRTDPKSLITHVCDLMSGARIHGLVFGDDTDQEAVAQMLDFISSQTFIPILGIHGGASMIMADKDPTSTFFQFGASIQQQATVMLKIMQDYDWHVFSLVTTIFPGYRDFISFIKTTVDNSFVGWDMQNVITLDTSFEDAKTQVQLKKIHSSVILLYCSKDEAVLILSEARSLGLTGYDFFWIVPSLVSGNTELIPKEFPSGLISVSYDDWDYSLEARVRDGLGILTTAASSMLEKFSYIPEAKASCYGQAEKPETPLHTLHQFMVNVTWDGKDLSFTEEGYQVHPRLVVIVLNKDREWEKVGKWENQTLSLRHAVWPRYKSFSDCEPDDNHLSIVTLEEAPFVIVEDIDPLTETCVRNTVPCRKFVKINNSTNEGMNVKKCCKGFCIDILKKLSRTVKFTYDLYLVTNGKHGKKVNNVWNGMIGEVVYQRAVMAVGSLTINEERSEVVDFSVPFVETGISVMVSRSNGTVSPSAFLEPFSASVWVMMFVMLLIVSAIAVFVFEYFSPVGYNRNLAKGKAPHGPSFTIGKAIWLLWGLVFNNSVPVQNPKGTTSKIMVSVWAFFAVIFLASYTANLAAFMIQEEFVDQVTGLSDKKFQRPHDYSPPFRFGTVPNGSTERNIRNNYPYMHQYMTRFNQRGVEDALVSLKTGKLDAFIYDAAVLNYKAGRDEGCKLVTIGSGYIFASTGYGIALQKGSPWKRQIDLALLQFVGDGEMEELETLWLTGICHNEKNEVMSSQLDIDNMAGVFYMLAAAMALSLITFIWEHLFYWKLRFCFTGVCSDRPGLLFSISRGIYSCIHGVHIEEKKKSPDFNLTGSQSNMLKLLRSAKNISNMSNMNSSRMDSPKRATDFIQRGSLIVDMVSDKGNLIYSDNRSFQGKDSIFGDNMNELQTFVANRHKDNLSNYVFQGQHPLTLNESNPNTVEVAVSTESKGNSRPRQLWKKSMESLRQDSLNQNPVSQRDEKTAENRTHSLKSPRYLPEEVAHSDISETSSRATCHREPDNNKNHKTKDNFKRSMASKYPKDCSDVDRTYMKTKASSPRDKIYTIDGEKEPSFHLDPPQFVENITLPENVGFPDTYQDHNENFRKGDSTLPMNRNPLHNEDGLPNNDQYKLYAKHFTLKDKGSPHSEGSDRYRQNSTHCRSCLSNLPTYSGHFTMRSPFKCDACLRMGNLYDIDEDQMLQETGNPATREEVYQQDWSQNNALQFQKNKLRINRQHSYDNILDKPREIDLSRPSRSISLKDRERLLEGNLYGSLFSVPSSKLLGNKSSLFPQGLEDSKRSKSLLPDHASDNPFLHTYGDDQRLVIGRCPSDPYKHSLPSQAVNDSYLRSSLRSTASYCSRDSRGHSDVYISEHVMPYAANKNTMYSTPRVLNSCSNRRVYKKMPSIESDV

As a reminder, the IC50 is the midpoint of a concentration-inhibition curve. Regarding `CNc1ccc(C#CCCN2CCC(Cc3ccccc3)CC2)cc1`, the IC50 was 300 nM on D(2) dopamine receptor; 1000 nM in test [1]; 460 nM in test [2]; greater than 100000 nM in test [3]; 84000 nM in [4].
As to `Nc1ccc(C#CCCN2CCC(Cc3ccccc3)CC2)cc1N`, the IC50 at D(2) dopamine receptor was 1100 nM; in [5], greater than 100000 nM; in [6], 1000 nM; in test [7], greater than 100000 nM; in test [8] it was 190 nM.
Take `Nc1ccc(C#CCCN2CCC(O)(Cc3ccccc3)CC2)cc1`: the 50% inhibitory concentration (IC50) is 15000 nM on D(2) dopamine receptor, 63000 nM in [6], greater than 100000 nM in [7] and 830 nM in test [8].
On to `Nc1ccc(C#CCCN2CCC(O)(Cc3ccc(F)cc3)CC2)cc1`, for which the half-maximal inhibitory concentration (IC50) on D(2) dopamine receptor is 7900 nM; in [5], greater than 100000 nM; in test [6], 31000 nM; in test [7], 29000 nM; in test [8], 650 nM.
In the case of `CS(=O)(=O)Nc1ccc(C#CCN2CCC(Cc3ccccc3)CC2)cc1`, the IC50 on D(2) dopamine receptor is 12000 nM; in test [1], 2200 nM; in [2], 150 nM; in [3], greater than 100000 nM; in test [4] it was greater than 100000 nM.
Turning to `NCc1cccc(C#CCCN2CCC(Cc3ccccc3)CC2)c1`, the 50% inhibitory concentration (IC50) is 300 nM at D(2) dopamine receptor, 800 nM in test [1], 520 nM in test [2] and greater than 100000 nM in test [3].
As to `CS(=O)(=O)Nc1ccc(C#CCCCN2CCC(Cc3ccccc3)CC2)cc1`, the half-maximal inhibitory concentration (IC50) on D(2) dopamine receptor was 2300 nM; in [1] it was 1100 nM; in test [2], 280 nM; in [3], greater than 100000 nM; in test [4] it was greater than 100000 nM.
With `C(#Cc1ccccc1)CCN1CCC(Cc2ccccc2)CC1`, the values for the half-inhibitory concentration (IC50) in test [8] and in [9] were 4700 nM and greater than 100000 nM, respectively.
Consider `Oc1ccc(C#CCN2CCC(Cc3ccccc3)CC2)cc1`, for which the concentration for half-maximal inhibition (IC50) was 1700 nM at D(2) dopamine receptor; greater than 100000 nM in [5]; 1500 nM in test [6]; greater than 100000 nM in test [7]; 100 nM in test [8].
For `Nc1ccc(C#CCCN2CCC(Cc3ccc(F)cc3)CC2)cc1`, the 50% inhibitory concentration (IC50) on D(2) dopamine receptor was 400 nM; in test [5], greater than 100000 nM; in [6], 700 nM; in [7], 70000 nM; in test [8], 260 nM.
Consider `NS(=O)(=O)c1ccc(C#CCCN2CCC(Cc3ccccc3)CC2)cc1`, for which the IC50 on D(2) dopamine receptor is 100 nM; in [1] it was 1400 nM; in [2], 310 nM; in [3], greater than 100000 nM; in test [4] it was 22000 nM.
In the case of `Nc1ccc(C#CCCN2CCC(Cc3ccccc3)CC2)cc1`, the 50% inhibitory concentration (IC50) turned out to be 800 nM at D(2) dopamine receptor, 1000 nM in test [6] and 430 nM in [8].
Turning to `Oc1ccc(C#CCCN2CCC(Cc3ccccc3)CC2)cc1`, the IC50 was 290 nM on D(2) dopamine receptor, 580 nM in test [6], greater than 100000 nM in [7] and 170 nM in [8].
As for `CC(=O)Nc1ccc(C#CCCN2CCC(Cc3ccccc3)CC2)cc1`, the IC50 on D(2) dopamine receptor is 100 nM; in [1] it was 1100 nM; in test [2] it was 260 nM; in test [3] it was greater than 100000 nM; in test [4] it was greater than 100000 nM.
For the compound `Cc1ccc(CC2CCN(CCC#Cc3ccc(N)cc3)CC2)cc1`, the IC50 turned out to be 800 nM on D(2) dopamine receptor; 27000 nM in [5]; 1200 nM in test [6]; 75000 nM in test [7]; 310 nM in [8].
Consider `CS(=O)(=O)Nc1ccc(C#CCCN2CCC(Cc3ccccc3)CC2)cc1`, for which the IC50 at D(2) dopamine receptor was 200 nM; in [1], 1200 nM; in test [2] it was 240 nM; in test [3], greater than 100000 nM; in test [4], greater than 100000 nM.
Consider `Cc1ccc(CC2(O)CCN(CCC#Cc3ccc(N)cc3)CC2)cc1`, for which the half-inhibitory concentration (IC50) on D(2) dopamine receptor was 10000 nM; in test [5] it was greater than 100000 nM; in test [6] it was 85000 nM; in test [7], 68000 nM; in test [8] it was 370 nM.

(Values after ChEMBL document CHEMBL1132273, “Subtype-selective N-methyl-D-aspartate receptor antagonists: synthesis and biological evaluation of 1-(arylalkynyl)-4-benzylpiperidines” (J Med Chem, 1999).)
